Data published in ChEMBL document CHEMBL3616437, “Thiazole compounds with activity against Cryptococcus gattii and Cryptococcus neoformans in vitro” (Eur J Med Chem, 2015).
Calls of active or inactive are those of the source. The calls are words filed in the database; no cut-off is given here.

Experiments:
Cryptococcus neoformans [1] = assay: Antifungal activity against Cryptococcus neoformans 28JF assessed as reduction in cell viability at 1.9 uM after 6 to 72 hrs by MTT assay; assay type: functional
Cryptococcus neoformans [2] = assay: Antifungal activity against Cryptococcus neoformans F10 assessed as reduction in cell viability at 1.9 uM after 6 to 72 hrs by MTT assay; assay type: functional
Cryptococcus neoformans [3] = assay: Antifungal activity against Cryptococcus neoformans WP assessed as reduction in cell viability at 1.9 uM after 6 to 72 hrs by MTT assay; assay type: functional
Cryptococcus neoformans [4] = assay: Antifungal activity against Cryptococcus neoformans ATCC 28957 assessed as reduction in cell viability at 1.9 uM after 6 to 72 hrs by MTT assay; assay type: functional
Cryptococcus neoformans [5] = assay: Antifungal activity against Cryptococcus neoformans VM-MCMMPI assessed as reduction in cell viability at 1.9 uM after 6 to 72 hrs by MTT assay; assay type: functional
Cryptococcus neoformans [6] = assay: Antifungal activity against Cryptococcus neoformans LMM820 assessed as reduction in cell viability at 1.9 uM after 6 to 72 hrs by MTT assay; assay type: functional
Cryptococcus neoformans [7] = assay: Antifungal activity against Cryptococcus neoformans CN31 assessed as reduction in cell viability at 1.9 uM after 6 to 72 hrs by MTT assay; assay type: functional
Cryptococcus neoformans [8] = assay: Antifungal activity against Cryptococcus neoformans ATCC 24067 assessed as reduction in cell viability at 0.9 uM after 6 to 72 hrs by MTT assay; assay type: functional
Cryptococcus neoformans [9] = assay: Antifungal activity against Cryptococcus neoformans ATCC 28957 assessed as reduction in cell viability at 0.9 uM after 6 to 72 hrs by MTT assay; assay type: functional
[10] = system: Cryptococcus gattii species complex; assay: Post-antifungal activity against Cryptococcus gattii L27/01 assessed as organism required time to achieve cell population of 10^4 cells/ml at 0.45 uM treated for 1 hr by MTT assay; assay type: functional, Cryptococcus bacillisporus
[11] = system: Cryptococcus gattii species complex; assay: Post-antifungal activity against Cryptococcus gattii L27/01 assessed as organism required time to achieve cell population of 10^4 cells/ml at 0.45 uM treated for 1 hr by MTT assay in presence of 0.11 uM amphotericin B; assay type: functional, Cryptococcus bacillisporus
[12] = system: Cryptococcus gattii species complex; assay: Antifungal activity against Cryptococcus gattii 196L/03 assessed as reduction in ergosterol content at MIC after 24 hrs by spectrophotometric analysis in presence of amphotericin B; assay type: functional, organism-based; details: Cryptococcus bacillisporus
Method in brief: (§1)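 Pellet washed and weighed, then saponified in 25% ethanolic KOH at 85°C for 1 h. Extracted with water and n-heptane, read at 282 and 230 nm. Ergosterol taken from a standard curve and expressed as % of growth control.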

Cryptococcus neoformans [13] = assay: Antifungal activity against Cryptococcus neoformans 28JF assessed as reduction in cell viability at 0.9 uM after 6 to 72 hrs by MTT assay; assay type: functional
Cryptococcus neoformans [14] = assay: Antifungal activity against Cryptococcus neoformans CN31 assessed as reduction in cell viability at 0.9 uM after 6 to 72 hrs by MTT assay; assay type: functional
Cryptococcus neoformans [15] = assay: Antifungal activity against Cryptococcus neoformans 27JF assessed as reduction in cell viability at 0.9 uM after 6 to 72 hrs by MTT assay; assay type: functional
Cryptococcus neoformans [16] = assay: Antifungal activity against Cryptococcus neoformans WP assessed as reduction in cell viability at 0.9 uM after 6 to 72 hrs by MTT assay; assay type: functional
[17] = system: Cryptococcus gattii species complex; assay: Antifungal activity against Cryptococcus gattii L27/01 assessed as reduction in ergosterol content at MIC after 24 hrs by spectrophotometric analysis in presence of amphotericin B; assay type: functional, organism-based; details: Cryptococcus bacillisporus; method in brief: as §1
Cryptococcus neoformans [18] = assay: Antifungal activity against Cryptococcus neoformans F10 assessed as reduction in cell viability at 0.9 uM after 6 to 72 hrs by MTT assay; assay type: functional
[19] = system: Cryptococcus gattii species complex; assay: Post-antifungal activity against Cryptococcus gattii L27/01 assessed as organism required time to achieve cell population of 10^4 cells/ml at 0.11 uM treated for 1 hr by MTT assay; assay type: functional, Cryptococcus bacillisporus
[20] = system: Cryptococcus bacillisporus; assay: Antifungal activity against Cryptococcus gattii ATCC 32608 assessed as reduction in cell viability after at 0.12 uM 6 to 72 hrs by MTT assay; assay type: functional
Cryptococcus neoformans [21] = assay: Antifungal activity against Cryptococcus neoformans F10 assessed as reduction in cell viability at 0.12 uM after 6 to 72 hrs by MTT assay; assay type: functional
[22] = system: Cryptococcus gattii species complex; assay: Antifungal activity against Cryptococcus gattii 23/10993 assessed as reduction in cell viability at 0.12 uM after 6 to 72 hrs by MTT assay; assay type: functional, Cryptococcus bacillisporus
Cryptococcus neoformans [23] = assay: Post-antifungal activity against Cryptococcus neoformans CN31 assessed as organism required time to achieve cell population of 10^4 cells/ml at 0.05 uM treated for 1 hr by MTT assay; assay type: functional
Cryptococcus neoformans [24] = assay: Antifungal activity against Cryptococcus neoformans ATCC 62066 assessed as reduction in cell viability at 0.12 uM after 6 to 72 hrs by MTT assay; assay type: functional
[25] = system: Cryptococcus gattii species complex; assay: Antifungal activity against Cryptococcus gattii 547/OTTI-97-PI-10 assessed as reduction in cell viability at 0.12 uM after 6 to 72 hrs by MTT assay; assay type: functional, Cryptococcus bacillisporus
[26] = system: Cryptococcus gattii species complex; assay: Antifungal activity against Cryptococcus gattii LMM818 assessed as reduction in cell viability at 0.12 uM after 6 to 72 hrs by MTT assay; assay type: functional, Cryptococcus bacillisporus
[27] = system: Cryptococcus gattii species complex; assay: Antifungal activity against Cryptococcus gattii 135L/03 assessed as reduction in cell viability at 0.12 uM after 6 to 72 hrs by MTT assay; assay type: functional, Cryptococcus bacillisporus
[28] = system: Cryptococcus gattii species complex; assay: Antifungal activity against Cryptococcus gattii 1913ER assessed as reduction in cell viability at 0.12 uM after 6 to 72 hrs by MTT assay; assay type: functional, Cryptococcus bacillisporus
Cryptococcus neoformans [29] = assay: Antifungal activity against Cryptococcus neoformans WP assessed as reduction in cell viability at 26 uM after 6 to 72 hrs by MTT assay; assay type: functional
Method in brief: (§2)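 Time-kill setup: colonies from two 48 h, 35°C SDA passages were suspended in saline to 70% transmittance at 530 nm. They were then diluted to 1-5 x10^3 cells/mL in RPMI with L-glutamine buffered to pH 7.0 with 0.165 M MOPS. Plates were incubated at 35°C for 0-72 h, then MTT (5.0 mg/mL) was added for 3 h. After isopropanol, absorbance was read at 490 nm. Drug-free controls were included, results were confirmed by SDA colony counts, and assays were run in triplicate.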

Cryptococcus neoformans [30] = assay: Antifungal activity against Cryptococcus neoformans F10 assessed as reduction in cell viability at 26 uM after 6 to 72 hrs by MTT assay; assay type: functional; method in brief: as §2
Cryptococcus neoformans [31] = assay: Antifungal activity against Cryptococcus neoformans 27JF assessed as reduction in cell viability at 26 uM after 6 to 72 hrs by MTT assay; assay type: functional; method in brief: as §2
[32] = system: Cryptococcus gattii species complex; assay: Antifungal activity against Cryptococcus gattii L27/01 assessed as reduction in cell viability at 26 uM after 6 to 72 hrs by MTT assay; assay type: functional, Cryptococcus bacillisporus; method in brief: as §2
Cryptococcus neoformans [33] = assay: Antifungal activity against Cryptococcus neoformans ATCC 28957 assessed as reduction in cell viability at 26 uM after 6 to 72 hrs by MTT assay; assay type: functional; method in brief: as §2
[34] = system: Cryptococcus gattii species complex; assay: Antifungal activity against Cryptococcus gattii 135L/03 assessed as reduction in cell viability at 26 uM after 6 to 72 hrs by MTT assay; assay type: functional, Cryptococcus bacillisporus; method in brief: as §2
Cryptococcus neoformans [35] = assay: Antifungal activity against Cryptococcus neoformans 5396 assessed as reduction in cell viability at 26 uM after 6 to 72 hrs by MTT assay; assay type: functional; method in brief: as §2
[36] = system: Cryptococcus gattii species complex; assay: Antifungal activity against Cryptococcus gattii 23/10993 assessed as reduction in cell viability at 26 uM after 6 to 72 hrs by MTT assay; assay type: functional, Cryptococcus bacillisporus; method in brief: as §2

Work on `C(=N\Nc1nc(-c2ccccc2)cs1)/C1CCCCC1` yielded an Activity (Cryptococcus neoformans [1]) of 90%, an Activity (Cryptococcus neoformans [2]) of 90% and an Activity (Cryptococcus neoformans [3]) of 90%. The Activity (Cryptococcus neoformans [4]) was 90%, the Activity (Cryptococcus neoformans [5]) was 90% and the Activity (Cryptococcus neoformans [6]) was 90%. It also gave an Activity (Cryptococcus neoformans [7]) of 90%.
`COc1ccc(-c2csc(N/N=C(\C)CCO)n2)cc1` gave an Activity (Cryptococcus neoformans [8]) of 90%, an Activity (Cryptococcus neoformans [9]) of 90% and a Time [10] of 1.7 h. For the same compound, the Time [11] was 2.15 h, the Activity [12] was “inactive” and the Activity (Cryptococcus neoformans [13]) was 90%. The Activity (Cryptococcus neoformans [14]) was 90%, the Activity (Cryptococcus neoformans [15]) was 90% and the Activity (Cryptococcus neoformans [16]) was 90%. The Activity [17] was “inactive” and the Activity (Cryptococcus neoformans [18]) was 90%.
`C[C@@H]1[C@H](O)[C@@H](C)/C=C/C=C/C=C/C=C/C=C/C=C/C=C/[C@H](O[C@@H]2O[C@H](C)[C@@H](O)[C@H](N)[C@@H]2O)C[C@@H]2O[C@](O)(C[C@@H](O)C[C@@H](O)[C@H](O)CC[C@@H](O)C[C@@H](O)CC(=O)O[C@H]1C)C[C@H](O)[C@H]2C(=O)O` [AMPHOTERICIN B] was tested, and the Time [19] was 2.65 h, the Activity [20] was 90% and the Activity (Cryptococcus neoformans [21]) was 90%. The Activity [22] was 90%, the Time (Cryptococcus neoformans [23]) was 2.75 h and the Activity (Cryptococcus neoformans [24]) was 90%. For the same compound, the Activity [25] was 90%, the Activity [26] was 90% and the Activity [27] was 90%. For the same compound, the Activity [28] was 90%.
Work on `OC(Cn1cncn1)(Cn1cncn1)c1ccc(F)cc1F` [FLUCONAZOLE] yielded an Activity (Cryptococcus neoformans [29]) of 80%, an Activity (Cryptococcus neoformans [30]) of 80% and an Activity (Cryptococcus neoformans [31]) of 80%. It also gave an Activity [32] of 80%, an Activity (Cryptococcus neoformans [33]) of 80% and an Activity [34] of 80%. It also gave an Activity (Cryptococcus neoformans [35]) of 80% and an Activity [36] of 80%.
